Compound activity from PubChem BioAssay.
INS promoter act = TRM-6 insulin promoter activation. TRM-6 cells (human fetal islet line), insulin promoter eGFP reporter, imaging; plate-scaled: unstimulated 0, stimulated control 100. activation, % at 2 µM. hit rate 0.81% among 130,000. AID 1296;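 active = activation at 2 µM above a set limit, confirmed on inspection of the cell images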;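 note: share of cells whose green reporter signal exceeds an intensity cutoff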
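Test system: TRM-6 insulin promoter–eGFP reporter cells / Quantity: 1,000 cells per well / Reagent: tamoxifen inducer, 0.75 µM, in seeding medium / Compound dosing: 2 µM final, single concentration / Schedule: overnight tamoxifen, then two-day compound incubation at 37 °C / Measured by: automated fluorescence imaging of paraformaldehyde-fixed, Hoechst-counterstained cells, green channel / Read-out: percent activation from GFP-positive cell fraction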
The depositor's hits bear a star. The full list was thinned out, with hits kept by preference.

How did C=C(C)c1cccc(C(C)(C)NC(=O)N2CCN(c3ccccc3OC)CC2)c1 do in these assays?
INS promoter act: -7.7

What do the screens show for `CCNc1c(NC(C)=O)c(=O)oc2ccccc12`?
INS promoter act: 200.0*

How did Cc1ccc(S(=O)(=O)CCSc2nc(C)cc(C(F)(F)F)c2C#N)cc1 do in these assays?
INS promoter act: 106.3

What do the screens show for `CN(C(=O)CSc1nc(-c2ccccc2)cn1N)C(c1ccccc1)c1ccccc1`?
INS promoter act: 82.1*

How did O=C1NCCN(Cc2cccc(Oc3ccccc3)c2)C1CC(=O)N1CCCO1 (stereo not drawn) do in these assays?
INS promoter act: 0.0

Results for C/C(CS(=O)(=O)c1ccccc1)=N\O ?
INS promoter act: 229.4*

How did O=C(/C=C/c1ccccc1Cl)NCCc1ccc(F)cc1 do in these assays?
INS promoter act: 2.6

Results for CCN1C(=O)/C(=C\N2CCCc3ccccc32)SC1=S ?
INS promoter act: -7.1

How did Cc1cc(OC(=O)C(c2ccccc2)c2ccccc2)c([N+](=O)[O-])c(=O)[nH]1 do in these assays?
INS promoter act: 7.1

How did COc1ccc(Br)cc1C(=O)O do in these assays?
INS promoter act: -8.8

How did O=C(Cc1cccs1)Nc1ccc(NC(=O)c2ccco2)cc1 do in these assays?
INS promoter act: 0.0

What do the screens show for `COc1ccc(C2Nc3ccccc3C(=O)N2Cc2ccccc2)cc1CSc1ccccn1` (stereo not drawn)?
INS promoter act: 6.7

How did c1ccc2[nH]c(CN3CCOCC3)nc2c1 do in these assays?
INS promoter act: -2.9

How did Cc1ccc(S(=O)(=O)Nc2cc(C(C)C)c(O)cc2C)cc1 do in these assays?
INS promoter act: 2.3

How did COc1ccc(NS(=O)(=O)c2ccc(N3CCCC3)c(NC(=S)Nc3cccc(S(=O)(=O)N(C)C)c3)c2)cc1 do in these assays?
INS promoter act: 7.9

What do the screens show for `COc1ccc(NC(=O)CSc2nncn2C)cc1OC`?
INS promoter act: -71.4

What do the screens show for `COc1cccc2c1OCC/C2=N\NC(=O)COc1ccccc1C`?
INS promoter act: -6.7

What do the screens show for `O=C(CCC(=O)OCCCC(F)(F)C(F)(F)F)Nc1ccccc1`?
INS promoter act: -9.4

Results for CCCc1ccc(C(C)NC(=O)c2cnccn2)cc1 (stereo not drawn) ?
INS promoter act: 8.6

How did CCC(NC(=O)c1ccc([N+](=O)[O-])cc1[N+](=O)[O-])c1ccccc1 (stereo not drawn) do in these assays?
INS promoter act: 80.0*

Results for CCC(C)NS(=O)(=O)c1ccc(OCC(=O)Nc2ccc(F)cc2F)cc1 (stereo not drawn) ?
INS promoter act: 462.5*

How did Cc1cc(Nc2ccccc2)n(C(=O)c2ccccc2)n1 do in these assays?
INS promoter act: 6.5

Results for O=C(CCN1C(=O)c2ccccc2C1=O)Nc1sc2c(c1C(=O)NCC1CCCO1)CCC2 (stereo not drawn) ?
INS promoter act: -3.7

What do the screens show for `COCc1cc(C)nc(Nc2ccccc2C)c1C#N`?
INS promoter act: 408.1*

How did CC1(C)COC(c2cccc(C3=NC(C)(C)CO3)n2)=N1 do in these assays?
INS promoter act: 3.3

Results for COc1ccc(CCNC(=O)CCc2ccc(S(=O)(=O)NCC(C)C)cc2)cc1 ?
INS promoter act: 115.4

What do the screens show for `COc1ccc(F)cc1S(=O)(=O)N1CCCN(S(=O)(=O)c2cc(F)ccc2OC)CC1`?
INS promoter act: -75.0

Results for CS(=O)(=O)N(CC(=O)NCc1ccccn1)c1ccc2c(c1)OCCO2 ?
INS promoter act: 36.6

Results for O=C(NCc1ccco1)C1CN(S(=O)(=O)c2ccccc2)CCN1S(=O)(=O)c1ccccc1 (stereo not drawn) ?
INS promoter act: 0.0

What do the screens show for `COc1ccc(NC(=O)C2CCCN2S(=O)(=O)c2ccc(C)cc2)cc1` (stereo not drawn)?
INS promoter act: 0.0

What do the screens show for `NC1=NC(c2ccccc2Cl)n2c(nc3ccccc32)N1` (stereo not drawn)?
INS promoter act: 7.1

How did Clc1cccc(N2CCN(CCNc3nc4ccccc4n4cnnc34)CC2)c1 do in these assays?
INS promoter act: 126.9

How did COCC(C)NC(=O)NC1(C(F)(F)F)Oc2ccc(Cl)cc2O1 (stereo not drawn) do in these assays?
INS promoter act: -71.4

Results for COCC(C)NC(=O)NC(=O)c1ccc(Cl)cc1 (stereo not drawn) ?
INS promoter act: 77.4*

How did COc1ccccc1CNC(=O)CSc1nc2nc(C)cc(C)n2n1 do in these assays?
INS promoter act: -6.1

What do the screens show for `COCCNC(=O)C(C)Oc1ccc(Cl)cc1Cl` (stereo not drawn)?
INS promoter act: -7.1

What do the screens show for `O=C(/C=C/c1ccco1)NC(=S)Nc1cc(C(F)(F)F)ccc1N1CCOCC1`?
INS promoter act: 211.1*

What do the screens show for `CC(=O)c1cn(CC(=O)NCC2CCCO2)c2ccccc12` (stereo not drawn)?
INS promoter act: 393.8

Results for COC(=O)c1sc2ccccc2c1-n1cccc1C(=O)C(=O)Nc1ccc(Cl)cc1 ?
INS promoter act: 8.1

What do the screens show for `Cc1c(CNC(=O)c2cnn3c2NC(c2ccc(Br)cc2)CC3C(F)(F)F)cnn1C` (stereo not drawn)?
INS promoter act: -80.7

How did Cc1cccc(OCc2nnc(NC(=O)c3cccs3)s2)c1 do in these assays?
INS promoter act: 5.6

How did CCCCC(=O)Nc1ncc2c(n1)CC(C)(C)CC2=O do in these assays?
INS promoter act: -5.6

How did CC(C)(C)c1cc(C(=O)N2CCN(c3ncccn3)CC2)ccn1 do in these assays?
INS promoter act: -64.3

What do the screens show for `O=c1c(-c2cc3ccccc3o2)[n+]([O-])c2ccccc2n1OCc1ccccn1`?
INS promoter act: -5.4

How did COc1cc2c3nnc(-c4ccc(F)cc4)c-3cn(Cc3cccc(F)c3)c2cc1OC do in these assays?
INS promoter act: 809.1*

What do the screens show for `COc1ccc(NS(=O)(=O)c2ccc(N/N=C(\C)c3ccncc3)c([N+](=O)[O-])c2)cc1`?
INS promoter act: 3.3

How did CN(C)S(=O)(=O)Nc1ccccc1C(N)=O do in these assays?
INS promoter act: 35.7

How did CN1CCc2nc(SCc3ccc(C(C)(C)C)cc3)c(C#N)cc2C1 do in these assays?
INS promoter act: 6.7

How did Clc1ccc2oc(-c3ccccc3)cc(=NCCCN3CCOCC3)c2c1 do in these assays?
INS promoter act: 321.4*

How did COc1ccc(Nc2nc(C)cc(=O)[nH]2)cc1 do in these assays?
INS promoter act: 0.0

Results for COc1cc(-c2cc(C(=O)Nc3ccc(S(=O)(=O)NCc4ccco4)cc3)c3ccccc3n2)cc(OC)c1OC ?
INS promoter act: 3.9

How did Cc1nc2c(cc1C#N)C(=O)c1ccccc1-2 do in these assays?
INS promoter act: 9.7

How did Cc1ccc(C)c(CN2C(=O)C(C)Oc3ccc(C)cc32)c1 (stereo not drawn) do in these assays?
INS promoter act: -4.8

Results for CC(c1ccccc1)n1cc(C(=O)NCc2cccnc2)nn1 (stereo not drawn) ?
INS promoter act: 0.0

How did COc1ccccc1NCC(=O)N/N=C(\C)c1cccs1 do in these assays?
INS promoter act: 0.0

Results for O=C1NN(c2ccc(F)cc2)C(=O)/C1=C\C=C\c1ccco1 ?
INS promoter act: 3.4

What do the screens show for `CCCN1C(=O)CC(c2ccco2)Sc2ccccc21` (stereo not drawn)?
INS promoter act: 3.2

How did CCn1c(Cc2ccc(OC)cc2)nnc1SCC(=O)Nc1cccc(C(=O)OC)c1 do in these assays?
INS promoter act: 442.9*

How did Cc1cccc(NS(=O)(=O)c2ccc3c(c2)OCCO3)c1 do in these assays?
INS promoter act: -7.1
